Among the data in ChEMBL document CHEMBL4842354, “Synthesis, structure-activity relationships, cocrystallization and cellular characterization of novel smHDAC8 inhibitors for the treatment of schistosomiasis” (Eur J Med Chem, 2021) are Activity, IC50 and inhibition values, retold here.

As a reminder, the IC50 is the concentration that gives 50% inhibition. A word on the inhibition: it is the share of the control response that was lost under treatment.

The test system of the first data set is HEK293. The experiment in a line: Cytotoxicity against human HEK293 assessed as reduction in cell viability at 50 uM measured for 24 hrs by Alamar Blue assay. Type of data set: cell-based. Particulars: hek293, 24 h. In outline:
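HEK293 cells in DMEM with 10% FCS and 5 mM glutamine at 37°C, 5% CO2, seeded at 1.5×10^3 cells/well. Compounds added at 50 μM. AlamarBlue added after 24 h and incubated a further 21 h. Resorufin fluorescence read at Ex 530/Em 590 nm. Triplicates; daunorubicin positive control.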
A general note: Resazurin is reduced to fluorescent resorufin, in cell work by metabolically active cells.
In the case of `COc1ccc(C(=O)NO)cc1NC(=O)c1ccc(-c2ccc(F)cc2)cc1Cl`, the Activity stood at 83.5%.

With `COc1ccc(C(C)=O)cc1NC(=O)c1cc(C(=O)NO)ccc1C`, the Activity is listed as 94.8%.

With `CCOc1ccc(C(C)=O)cc1NC(=O)c1cc(C(=O)NO)ccc1C`, the Activity is 87.7%.

Consider `COc1ccc(C(=O)NO)cc1NC(=O)c1ccc2[nH]c3c(c2c1)CN(C)CC3.Cl`, for which the Activity is 71.1%.

Consider `CCCOc1ccc(C(=O)Nc2cc(C(=O)NO)ccc2OC)cc1`, for which the Activity is listed as 93.2%.

Regarding `COc1ccc(C(=O)NO)cc1C(=O)Nc1ccc2sccc2c1`, the Activity came out at 95.6%.

Consider `Cc1ccc(C(=O)NO)cc1NC(=O)c1cccc(OCc2c(Cl)cccc2Cl)c1`, for which the Activity is reported as 66.6%.

As to `COc1ccc(C(=O)NO)cc1NC(=O)c1nc2ccccc2[nH]1`, the Activity was found to be 83.5%.

With `COc1ccc(C(=O)NO)cc1NC(=O)c1cccc2c1/C(=N/O)c1ccccc1-2`, the Activity was found to be 76.6%.

For `O=C(NO)c1ccc(Cl)c(NC(=O)c2ccc(-c3ccc(F)cc3)cc2Cl)c1`, the Activity is listed as 82.2%.

As to `COc1ccc(C(=O)NO)cc1C(=O)Nc1ccc(Cl)cc1`, the Activity is 27.5%.

Turning to `COc1ccc(C(=O)NO)cc1NC(=O)c1ccc(OC(C)C)cc1`, the Activity is 93.1%.

`O=C(C1CCCCC1)N1CC(=O)N2CCc3ccccc3C2C1` (stereo not drawn) [PRAZIQUANTEL]: the Activity amounted to 99.3%.

Take `COc1ccc(C(C)=O)cc1NC(=O)c1cc(C(=O)NO)ccc1Cl`: the Activity was determined as 89.1%.

For the compound `COc1ccc(C(=O)NO)cc1NC(=O)c1cccc2cccnc12`, the Activity came out at 77%.

In the next data set the test system is Schistosoma mansoni. The experiment in a line: Antischistosomal activity against Schistosoma mansoni schistosomula at 10 uM incubated for 48 hrs by Alamar Blue assay.
Conditions: not given
Type of data set: functional. An outline of the steps:
(§1)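 S. mansoni newly transformed schistosomula from mechanically transformed cercariae, 100 NTS/well in Medium 199 with 10% FCS, penicillin, streptomycin and rifampicin. Pre-cultured 3 h at 37°C, 5% CO2. Compounds from 20 mM DMSO stocks, final 10 or 20 μM. Alamar Blue added after 48 h exposure, then 24 h more. Resorufin read at Ex 530/Em 590 nm. Live and ethanol-killed larvae as controls; triplicate wells, two biological replicates.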
Compound `COc1ccc(C(=O)NO)cc1NC(=O)c1ccc(-c2ccc(F)cc2)cc1Cl` returned an Activity of 74.6%.

For `COc1ccc(C(C)=O)cc1NC(=O)c1cc(C(=O)NO)ccc1C`, the Activity is listed as 75.2%.

In turn, `CCOc1ccc(C(C)=O)cc1NC(=O)c1cc(C(=O)NO)ccc1C` yielded an Activity of 42.1%.

Take `COc1ccc(C(=O)NO)cc1NC(=O)c1ccc2[nH]c3c(c2c1)CN(C)CC3.Cl`: the Activity worked out at 98%.

Compound `CCCOc1ccc(C(=O)Nc2cc(C(=O)NO)ccc2OC)cc1` returned an Activity of 70.7%.

`COc1ccc(C(=O)NO)cc1C(=O)Nc1ccc2sccc2c1` returned an Activity of 82.1%.

Compound `Cc1ccc(C(=O)NO)cc1NC(=O)c1cccc(OCc2c(Cl)cccc2Cl)c1` displayed an Activity of 38.4%.

On to `COc1ccc(C(=O)NO)cc1NC(=O)c1nc2ccccc2[nH]1`, for which the Activity was 69.5%.

For `COc1ccc(C(=O)NO)cc1NC(=O)c1cccc2c1/C(=N/O)c1ccccc1-2`, the Activity was found to be 98.5%.

Compound `O=C(NO)c1ccc(Cl)c(NC(=O)c2ccc(-c3ccc(F)cc3)cc2Cl)c1` registered an Activity of 63.4%.

Turning to `COc1ccc(C(=O)NO)cc1C(=O)Nc1ccc(Cl)cc1`, the Activity is 77.3%.

Regarding `COc1ccc(C(=O)NO)cc1NC(=O)c1ccc(OC(C)C)cc1`, the Activity was determined as 72.6%.

Consider `O=C(C1CCCCC1)N1CC(=O)N2CCc3ccccc3C2C1` (stereo not drawn) [PRAZIQUANTEL], for which the Activity was 92.1%.

In turn, `COc1ccc(C(C)=O)cc1NC(=O)c1cc(C(=O)NO)ccc1Cl` registered an Activity of 62.6%.

On to `COc1ccc(C(=O)NO)cc1NC(=O)c1cccc2cccnc12`, for which the Activity came out at 62%.

The test system of another data set is Schistosoma mansoni. In words: Antischistosomal activity against Schistosoma mansoni schistosomula at 20 uM incubated for 48 hrs by Alamar Blue assay. Type of data set: functional.
Conditions: not given
An outline of the steps: as §1
With `COc1ccc(C(=O)NO)cc1NC(=O)c1ccc(-c2ccc(F)cc2)cc1Cl`, the Activity is 60.5%.

In turn, `COc1ccc(C(C)=O)cc1NC(=O)c1cc(C(=O)NO)ccc1C` came in with an Activity of 69.5%.

Regarding `CCOc1ccc(C(C)=O)cc1NC(=O)c1cc(C(=O)NO)ccc1C`, the Activity amounted to 37%.

With `COc1ccc(C(=O)NO)cc1NC(=O)c1ccc2[nH]c3c(c2c1)CN(C)CC3.Cl`, the Activity is reported as 100%.

As for `CCCOc1ccc(C(=O)Nc2cc(C(=O)NO)ccc2OC)cc1`, the Activity was found to be 51.6%.

`COc1ccc(C(=O)NO)cc1C(=O)Nc1ccc2sccc2c1` gave an Activity of 77.1%.

For the compound `Cc1ccc(C(=O)NO)cc1NC(=O)c1cccc(OCc2c(Cl)cccc2Cl)c1`, the Activity came to 22.3%.

In turn, `COc1ccc(C(=O)NO)cc1NC(=O)c1nc2ccccc2[nH]1` registered an Activity of 47.1%.

Regarding `COc1ccc(C(=O)NO)cc1NC(=O)c1cccc2c1/C(=N/O)c1ccccc1-2`, the Activity worked out at 96%.

For the compound `O=C(NO)c1ccc(Cl)c(NC(=O)c2ccc(-c3ccc(F)cc3)cc2Cl)c1`, the Activity is 56.6%.

The compound `COc1ccc(C(=O)NO)cc1C(=O)Nc1ccc(Cl)cc1` came in with an Activity of 59.2%.

`COc1ccc(C(=O)NO)cc1NC(=O)c1ccc(OC(C)C)cc1`: the Activity is on record as 56.2%.

Regarding `O=C(C1CCCCC1)N1CC(=O)N2CCc3ccccc3C2C1` (stereo not drawn) [PRAZIQUANTEL], the Activity worked out at 88.9%.

In the case of `COc1ccc(C(C)=O)cc1NC(=O)c1cc(C(=O)NO)ccc1Cl`, the Activity was 32.3%.

Compound `COc1ccc(C(=O)NO)cc1NC(=O)c1cccc2cccnc12` returned an Activity of 40%.

Another data set concerns the target T1, Histone deacetylase 8 (Schistosoma mansoni, UniProt A5H660).
T1 sequence (A5H660 whole entry): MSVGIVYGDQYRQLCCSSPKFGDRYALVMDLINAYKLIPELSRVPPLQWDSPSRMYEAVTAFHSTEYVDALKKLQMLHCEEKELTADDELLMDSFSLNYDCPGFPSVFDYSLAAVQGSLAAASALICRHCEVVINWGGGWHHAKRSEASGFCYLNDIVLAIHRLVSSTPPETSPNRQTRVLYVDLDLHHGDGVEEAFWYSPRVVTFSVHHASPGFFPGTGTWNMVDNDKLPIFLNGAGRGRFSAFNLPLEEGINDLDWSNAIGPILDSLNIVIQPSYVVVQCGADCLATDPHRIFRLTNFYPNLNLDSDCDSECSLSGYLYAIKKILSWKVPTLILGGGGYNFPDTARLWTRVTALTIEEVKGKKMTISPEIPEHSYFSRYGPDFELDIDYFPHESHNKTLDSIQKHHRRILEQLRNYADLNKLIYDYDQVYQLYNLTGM
In words: Inhibition of Schistosoma mansoni HDAC8 using Fluor de Lys as substrate incubated for 90 mins by fluorescence method.
Conditions: not given
An outline of the steps: (§2)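 Recombinant smHDAC8 or hHDAC8 (Romier lab) run to Fluor de Lys HDAC8 kit protocol. Substrate H2N-Arg-His-Lys(Ac)-Lys(Ac)-AMC at 50 μM with increasing inhibitor concentrations, 90 min at 37°C. Stop solution holding inhibitor plus trypsin, then 20 min at 37°C to release AMC. Fluorescence read at Ex 355/Em 460 nm.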
Take `COc1ccc(C(=O)NO)cc1NC(=O)c1ccc(-c2ccc(F)cc2)cc1Cl`: inhibition was half-maximal at 320 nM (IC50).

On to `COc1ccc(C(C)=O)cc1NC(=O)c1cc(C(=O)NO)ccc1C`, for which inhibition was half-maximal at 180 nM (IC50).

`CCOc1ccc(C(C)=O)cc1NC(=O)c1cc(C(=O)NO)ccc1C` returned an IC50 of 210 nM.

In turn, `COc1ccc(C(=O)NO)cc1NC(=O)c1ccc2[nH]c3c(c2c1)CN(C)CC3.Cl` showed an IC50 of 200 nM.

`CCCOc1ccc(C(=O)Nc2cc(C(=O)NO)ccc2OC)cc1` displayed an IC50 of 730 nM.

As to `COc1ccc(C(=O)NO)cc1C(=O)Nc1ccc2sccc2c1`, the IC50 is 220 nM.

`Cc1ccc(C(=O)NO)cc1NC(=O)c1cccc(OCc2c(Cl)cccc2Cl)c1` showed an IC50 of 520 nM.

`COc1ccc(C(=O)NO)cc1NC(=O)c1nc2ccccc2[nH]1` came in with an IC50 of 580 nM.

For `COc1ccc(C(=O)NO)cc1NC(=O)c1cccc2c1/C(=N/O)c1ccccc1-2`, the IC50 amounted to 320 nM.

Regarding `O=C(NO)c1ccc(Cl)c(NC(=O)c2ccc(-c3ccc(F)cc3)cc2Cl)c1`, the IC50 was determined as 280 nM.

`COc1ccc(C(=O)NO)cc1C(=O)Nc1ccc(Cl)cc1` had an IC50 of 310 nM.

As to `COc1ccc(C(=O)NO)cc1NC(=O)c1ccc(OC(C)C)cc1`, the IC50 was 730 nM.

In turn, `COc1ccc(C(C)=O)cc1NC(=O)c1cc(C(=O)NO)ccc1Cl` came in with an IC50 of 290 nM.

As for `COc1ccc(C(=O)NO)cc1NC(=O)c1cccc2cccnc12`, the IC50 came to 330 nM.

Regarding `COc1ccc(C(=O)NO)cc1NCc1cccc2c1oc1ccccc12`, half-maximal inhibition (IC50) was put at 450 nM.

In the next data set the target is T2, Histone deacetylase 8 (Homo sapiens) (UniProt Q9BY41).
T2 sequence (whole entry): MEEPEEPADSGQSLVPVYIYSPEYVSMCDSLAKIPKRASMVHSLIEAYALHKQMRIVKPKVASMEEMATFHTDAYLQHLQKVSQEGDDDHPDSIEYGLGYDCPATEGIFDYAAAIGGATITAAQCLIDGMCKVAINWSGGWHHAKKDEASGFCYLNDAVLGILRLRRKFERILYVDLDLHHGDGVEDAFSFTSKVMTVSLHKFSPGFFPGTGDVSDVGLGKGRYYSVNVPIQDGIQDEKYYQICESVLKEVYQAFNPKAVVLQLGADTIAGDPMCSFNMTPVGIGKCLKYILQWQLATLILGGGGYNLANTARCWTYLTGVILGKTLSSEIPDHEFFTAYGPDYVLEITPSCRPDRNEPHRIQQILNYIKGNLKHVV
In words: Inhibition of human recombinant HDAC8 at 1 uM using H2N-Arg-His-Lys(Ac)-Lys(Ac)-AMC as substrate after 90 mins by fluorescence based micro plate assay.
Conditions: not given
In outline: as §2
With `COc1ccc(C(=O)NO)cc1NC(=O)c1ccc(-c2ccc(F)cc2)cc1Cl`, the inhibition amounted to 48%.

As to `CCCOc1ccc(C(=O)Nc2cc(C(=O)NO)ccc2OC)cc1`, the inhibition was determined as 66%.

For the compound `Cc1ccc(C(=O)NO)cc1NC(=O)c1cccc(OCc2c(Cl)cccc2Cl)c1`, the inhibition turned out to be 34%.

As for `COc1ccc(C(=O)NO)cc1NC(=O)c1nc2ccccc2[nH]1`, the inhibition came to 29%.

`O=C(NO)c1ccc(Cl)c(NC(=O)c2ccc(-c3ccc(F)cc3)cc2Cl)c1`: the inhibition worked out at 25%.

For a further data set, the target named is T3, Histone deacetylase 8 (Homo sapiens, UniProt Q9BY41).
T3 sequence (Q9BY41 whole entry): T2 sequence (whole entry)
In words: Inhibition of human recombinant HDAC8 using H2N-Arg-His-Lys(Ac)-Lys(Ac)-AMC as substrate after 90 mins by fluorescence based micro plate assay.
Conditions: not given
Regarding `COc1ccc(C(C)=O)cc1NC(=O)c1cc(C(=O)NO)ccc1C`, the IC50 amounted to 90 nM.

In the case of `CCOc1ccc(C(C)=O)cc1NC(=O)c1cc(C(=O)NO)ccc1C`, the IC50 was 70 nM.

For `COc1ccc(C(=O)NO)cc1NC(=O)c1ccc2[nH]c3c(c2c1)CN(C)CC3.Cl`, the IC50 turned out to be 290 nM.

With `COc1ccc(C(=O)NO)cc1C(=O)Nc1ccc2sccc2c1`, the IC50 was 100 nM.

For the compound `COc1ccc(C(=O)NO)cc1NC(=O)c1cccc2c1/C(=N/O)c1ccccc1-2`, the concentration for half-maximal inhibition (IC50) came out at 150 nM.

For `COc1ccc(C(C)=O)cc1NC(=O)c1cc(C(=O)NO)ccc1Cl`, the IC50 was found to be 90 nM.

On to `COc1ccc(C(=O)NO)cc1NC(=O)c1cccc2cccnc12`, for which the 50% inhibitory concentration (IC50) worked out at 180 nM.

In the case of `COc1ccc(C(=O)NO)cc1NCc1cccc2c1oc1ccccc12`, the IC50 amounted to 860 nM.
